Assay results: ChEMBL document CHEMBL5058577, “EUbOPEN Chemogenomics Library 2 (Multiplex)” (2022)

Test system: U2OS
Test: Multiplex assay against U2OS
Format: toxicity, cell-based
Conditions: human
How it was run: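 Values for tubulin, mitochondrial-mass and membrane-permeability phenotypes are per cents of cells with healthy nuclei. These cells were identified by CellPathfinder machine-learning gating of live cells that had been stained at seeding with Hoechst33342, BioTracker Green Microtubule Cytoskeleton Dye, MitoTracker Red and Annexin V Alexa Fluor 680 and imaged on a CQ1 microscope at 37°C and 5% CO2 after compound addition. The gating first set Hoechst high-intensity objects apart from normal cells, then split normal cells into healthy, pyknosed or fragmented nuclei, and pyknosed cells into mitotic or apoptotic.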

[1] = 12 h, 1 µM, compound concentration 1 uM, replicate 1
[2] = 12 h, 1 µM, compound concentration 1 uM, replicate 2
[3] = 12 h, 10 µM, compound concentration 10 uM, replicate 1
[4] = 12 h, 10 µM, compound concentration 10 uM, replicate 2
[5] = 24 h, 1 µM, compound concentration 1 uM, replicate 1
[6] = 24 h, 1 µM, compound concentration 1 uM, replicate 2
[7] = 24 h, 10 µM, compound concentration 10 uM, replicate 1
[8] = 24 h, 10 µM, compound concentration 10 uM, replicate 2
[9] = 48 h, 1 µM, compound concentration 1 uM, replicate 1
[10] = 48 h, 1 µM, compound concentration 1 uM, replicate 2
[11] = 48 h, 10 µM, compound concentration 10 uM, replicate 1
[12] = 48 h, 10 µM, compound concentration 10 uM, replicate 2

CNC[C@H](O)c1ccc(O)c(O)c1 [EPINEPHRINE]
Population Apoptotic (%) [1]: 88%
Population Fragmented Nuclei (%) [1]: 35%
Population Healthy Nuclei (%) [1]: 56%
Population Hoechst High Intensity Objects (%) [1]: 2%
Population Membrane Permeable-Phenotype (%) [1]: 5%
Population Mitochondria Different-Phenotype (%) [1]: 1%
Population Mitotic Cells (%) [1]: 11%
Population Normal (%) [1]: 97%
Population Pyknosed Nuclei (%) [1]: 7%
Population Tubulin-Different-Phenotype (%) [1]: 2%
Total Cell Count [1]: 229
Population Apoptotic (%) [2]: 80%
Population Fragmented Nuclei (%) [2]: 17%
Population Healthy Nuclei (%) [2]: 77%
Population Hoechst High Intensity Objects (%) [2]: 0%
Population Membrane Permeable-Phenotype (%) [2]: 7%
Population Mitochondria Different-Phenotype (%) [2]: 2%
Population Mitotic Cells (%) [2]: 20%
Population Normal (%) [2]: 100%
Population Pyknosed Nuclei (%) [2]: 5%
Population Tubulin-Different-Phenotype (%) [2]: 4%
Total Cell Count [2]: 92
Population Apoptotic (%) [3]: 92%
Population Fragmented Nuclei (%) [3]: 41%
Population Healthy Nuclei (%) [3]: 45%
Population Hoechst High Intensity Objects (%) [3]: 6%
Population Membrane Permeable-Phenotype (%) [3]: 7%
Population Mitochondria Different-Phenotype (%) [3]: 1%
Population Mitotic Cells (%) [3]: 8%
Population Normal (%) [3]: 93%
Population Pyknosed Nuclei (%) [3]: 13%
Population Tubulin-Different-Phenotype (%) [3]: 4%
Total Cell Count [3]: 199
Population Apoptotic (%) [4]: 86%
Population Fragmented Nuclei (%) [4]: 33%
Population Healthy Nuclei (%) [4]: 50%
Population Hoechst High Intensity Objects (%) [4]: 9%
Population Membrane Permeable-Phenotype (%) [4]: 6%
Population Mitochondria Different-Phenotype (%) [4]: 2%
Population Mitotic Cells (%) [4]: 13%
Population Normal (%) [4]: 90%
Population Pyknosed Nuclei (%) [4]: 15%
Population Tubulin-Different-Phenotype (%) [4]: 6%
Total Cell Count [4]: 105
Population Apoptotic (%) [5]: 84%
Population Fragmented Nuclei (%) [5]: 28%
Population Healthy Nuclei (%) [5]: 64%
Population Hoechst High Intensity Objects (%) [5]: 2%
Population Membrane Permeable-Phenotype (%) [5]: 6%
Population Mitochondria Different-Phenotype (%) [5]: 1%
Population Mitotic Cells (%) [5]: 15%
Population Normal (%) [5]: 97%
Population Pyknosed Nuclei (%) [5]: 7%
Population Tubulin-Different-Phenotype (%) [5]: 2%
Total Cell Count [5]: 278
Population Apoptotic (%) [6]: 75%
Population Fragmented Nuclei (%) [6]: 19%
Population Healthy Nuclei (%) [6]: 68%
Population Membrane Permeable-Phenotype (%) [6]: 7%
Population Mitochondria Different-Phenotype (%) [6]: 5%
Population Mitotic Cells (%) [6]: 25%
Population Pyknosed Nuclei (%) [6]: 11%
Population Tubulin-Different-Phenotype (%) [6]: 1%
Total Cell Count [6]: 105
Population Apoptotic (%) [7]: 94%
Population Fragmented Nuclei (%) [7]: 39%
Population Healthy Nuclei (%) [7]: 50%
Population Hoechst High Intensity Objects (%) [7]: 9%
Population Membrane Permeable-Phenotype (%) [7]: 11%
Population Mitochondria Different-Phenotype (%) [7]: 5%
Population Mitotic Cells (%) [7]: 5%
Population Normal (%) [7]: 90%
Population Pyknosed Nuclei (%) [7]: 10%
Population Tubulin-Different-Phenotype (%) [7]: 6%
Total Cell Count [7]: 195
Population Apoptotic (%) [8]: 100%
Population Fragmented Nuclei (%) [8]: 31%
Population Healthy Nuclei (%) [8]: 45%
Population Hoechst High Intensity Objects (%) [8]: 11%
Population Membrane Permeable-Phenotype (%) [8]: 2%
Population Mitochondria Different-Phenotype (%) [8]: 0%
Population Mitotic Cells (%) [8]: 0%
Population Normal (%) [8]: 88%
Population Pyknosed Nuclei (%) [8]: 22%
Population Tubulin-Different-Phenotype (%) [8]: 2%
Total Cell Count [8]: 96
Population Apoptotic (%) [9]: 87%
Population Fragmented Nuclei (%) [9]: 24%
Population Healthy Nuclei (%) [9]: 66%
Population Hoechst High Intensity Objects (%) [9]: 0%
Population Membrane Permeable-Phenotype (%) [9]: 9%
Population Mitochondria Different-Phenotype (%) [9]: 5%
Population Mitotic Cells (%) [9]: 12%
Population Normal (%) [9]: 99%
Population Pyknosed Nuclei (%) [9]: 9%
Population Tubulin-Different-Phenotype (%) [9]: 4%
Total Cell Count [9]: 333
Population Apoptotic (%) [10]: 92%
Population Fragmented Nuclei (%) [10]: 18%
Population Healthy Nuclei (%) [10]: 72%
Population Membrane Permeable-Phenotype (%) [10]: 4%
Population Mitochondria Different-Phenotype (%) [10]: 3%
Population Mitotic Cells (%) [10]: 7%
Population Tubulin-Different-Phenotype (%) [10]: 2%
Total Cell Count [10]: 150
Population Apoptotic (%) [11]: 92%
Population Fragmented Nuclei (%) [11]: 41%
Population Healthy Nuclei (%) [11]: 44%
Population Hoechst High Intensity Objects (%) [11]: 10%
Population Membrane Permeable-Phenotype (%) [11]: 15%
Population Mitochondria Different-Phenotype (%) [11]: 8%
Population Mitotic Cells (%) [11]: 7%
Population Normal (%) [11]: 89%
Population Pyknosed Nuclei (%) [11]: 14%
Population Tubulin-Different-Phenotype (%) [11]: 10%
Total Cell Count [11]: 215
Population Apoptotic (%) [12]: 94%
Population Fragmented Nuclei (%) [12]: 36%
Population Healthy Nuclei (%) [12]: 40%
Population Hoechst High Intensity Objects (%) [12]: 17%
Population Membrane Permeable-Phenotype (%) [12]: 24%
Population Mitochondria Different-Phenotype (%) [12]: 13%
Population Mitotic Cells (%) [12]: 5%
Population Normal (%) [12]: 82%
Population Pyknosed Nuclei (%) [12]: 23%
Population Tubulin-Different-Phenotype (%) [12]: 13%
Total Cell Count [12]: 87

O=S(=O)(c1ccccc1)c1cnc2c(N3CCNCC3)cccc2c1 [INTEPIRDINE]
Population Apoptotic (%) [1]: 76%
Population Fragmented Nuclei (%) [1]: 23%
Population Healthy Nuclei (%) [1]: 68%
Population Hoechst High Intensity Objects (%) [1]: 1%
Population Membrane Permeable-Phenotype (%) [1]: 6%
Population Mitochondria Different-Phenotype (%) [1]: 3%
Population Mitotic Cells (%) [1]: 23%
Population Normal (%) [1]: 98%
Population Pyknosed Nuclei (%) [1]: 7%
Population Tubulin-Different-Phenotype (%) [1]: 4%
Total Cell Count [1]: 267
Population Apoptotic (%) [2]: 70%
Population Fragmented Nuclei (%) [2]: 17%
Population Healthy Nuclei (%) [2]: 71%
Population Hoechst High Intensity Objects (%) [2]: 0%
Population Membrane Permeable-Phenotype (%) [2]: 7%
Population Mitochondria Different-Phenotype (%) [2]: 6%
Population Mitotic Cells (%) [2]: 30%
Population Normal (%) [2]: 100%
Population Pyknosed Nuclei (%) [2]: 11%
Population Tubulin-Different-Phenotype (%) [2]: 7%
Total Cell Count [2]: 88
Population Apoptotic (%) [3]: 58%
Population Fragmented Nuclei (%) [3]: 25%
Population Healthy Nuclei (%) [3]: 61%
Population Hoechst High Intensity Objects (%) [3]: 3%
Population Membrane Permeable-Phenotype (%) [3]: 23%
Population Mitochondria Different-Phenotype (%) [3]: 11%
Population Mitotic Cells (%) [3]: 41%
Population Normal (%) [3]: 96%
Population Pyknosed Nuclei (%) [3]: 12%
Population Tubulin-Different-Phenotype (%) [3]: 14%
Total Cell Count [3]: 204
Population Apoptotic (%) [4]: 85%
Population Fragmented Nuclei (%) [4]: 10%
Population Healthy Nuclei (%) [4]: 79%
Population Hoechst High Intensity Objects (%) [4]: 2%
Population Membrane Permeable-Phenotype (%) [4]: 12%
Population Mitochondria Different-Phenotype (%) [4]: 13%
Population Mitotic Cells (%) [4]: 14%
Population Normal (%) [4]: 97%
Population Pyknosed Nuclei (%) [4]: 10%
Population Tubulin-Different-Phenotype (%) [4]: 10%
Total Cell Count [4]: 139
Population Apoptotic (%) [5]: 80%
Population Fragmented Nuclei (%) [5]: 22%
Population Healthy Nuclei (%) [5]: 67%
Population Hoechst High Intensity Objects (%) [5]: 2%
Population Membrane Permeable-Phenotype (%) [5]: 7%
Population Mitochondria Different-Phenotype (%) [5]: 2%
Population Mitotic Cells (%) [5]: 19%
Population Normal (%) [5]: 97%
Population Pyknosed Nuclei (%) [5]: 9%
Population Tubulin-Different-Phenotype (%) [5]: 4%
Total Cell Count [5]: 319
Population Apoptotic (%) [6]: 69%
Population Fragmented Nuclei (%) [6]: 14%
Population Healthy Nuclei (%) [6]: 73%
Population Hoechst High Intensity Objects (%) [6]: 0%
Population Membrane Permeable-Phenotype (%) [6]: 3%
Population Mitochondria Different-Phenotype (%) [6]: 3%
Population Mitotic Cells (%) [6]: 30%
Population Normal (%) [6]: 99%
Population Pyknosed Nuclei (%) [6]: 12%
Population Tubulin-Different-Phenotype (%) [6]: 1%
Total Cell Count [6]: 108
Population Apoptotic (%) [7]: 72%
Population Fragmented Nuclei (%) [7]: 23%
Population Healthy Nuclei (%) [7]: 60%
Population Hoechst High Intensity Objects (%) [7]: 3%
Population Membrane Permeable-Phenotype (%) [7]: 17%
Population Mitochondria Different-Phenotype (%) [7]: 14%
Population Mitotic Cells (%) [7]: 27%
Population Normal (%) [7]: 96%
Population Pyknosed Nuclei (%) [7]: 16%
Population Tubulin-Different-Phenotype (%) [7]: 10%
Total Cell Count [7]: 233
Population Apoptotic (%) [8]: 77%
Population Fragmented Nuclei (%) [8]: 10%
Population Healthy Nuclei (%) [8]: 77%
Population Hoechst High Intensity Objects (%) [8]: 0%
Population Membrane Permeable-Phenotype (%) [8]: 10%
Population Mitochondria Different-Phenotype (%) [8]: 17%
Population Mitotic Cells (%) [8]: 22%
Population Normal (%) [8]: 99%
Population Pyknosed Nuclei (%) [8]: 11%
Population Tubulin-Different-Phenotype (%) [8]: 6%
Total Cell Count [8]: 156
Population Apoptotic (%) [9]: 89%
Population Fragmented Nuclei (%) [9]: 15%
Population Healthy Nuclei (%) [9]: 70%
Population Hoechst High Intensity Objects (%) [9]: 3%
Population Membrane Permeable-Phenotype (%) [9]: 6%
Population Mitochondria Different-Phenotype (%) [9]: 4%
Population Mitotic Cells (%) [9]: 10%
Population Normal (%) [9]: 96%
Population Pyknosed Nuclei (%) [9]: 14%
Population Tubulin-Different-Phenotype (%) [9]: 4%
Total Cell Count [9]: 416
Population Apoptotic (%) [10]: 76%
Population Fragmented Nuclei (%) [10]: 13%
Population Healthy Nuclei (%) [10]: 68%
Population Membrane Permeable-Phenotype (%) [10]: 3%
Population Mitochondria Different-Phenotype (%) [10]: 2%
Population Mitotic Cells (%) [10]: 23%
Population Pyknosed Nuclei (%) [10]: 18%
Population Tubulin-Different-Phenotype (%) [10]: 2%
Total Cell Count [10]: 148
Population Apoptotic (%) [11]: 78%
Population Fragmented Nuclei (%) [11]: 22%
Population Healthy Nuclei (%) [11]: 59%
Population Hoechst High Intensity Objects (%) [11]: 4%
Population Membrane Permeable-Phenotype (%) [11]: 15%
Population Mitochondria Different-Phenotype (%) [11]: 7%
Population Mitotic Cells (%) [11]: 22%
Population Normal (%) [11]: 95%
Population Pyknosed Nuclei (%) [11]: 17%
Population Tubulin-Different-Phenotype (%) [11]: 6%
Total Cell Count [11]: 302
Population Apoptotic (%) [12]: 95%
Population Fragmented Nuclei (%) [12]: 13%
Population Healthy Nuclei (%) [12]: 75%
Population Hoechst High Intensity Objects (%) [12]: 2%
Population Membrane Permeable-Phenotype (%) [12]: 10%
Population Mitochondria Different-Phenotype (%) [12]: 12%
Population Mitotic Cells (%) [12]: 4%
Population Normal (%) [12]: 97%
Population Pyknosed Nuclei (%) [12]: 11%
Population Tubulin-Different-Phenotype (%) [12]: 4%
Total Cell Count [12]: 201
